From ChEMBL document CHEMBL5724801, “EUbOPEN Chemogenomics Library - Multiplex” (2024)
Values joined by “and” are separate entries in the source; they are usually repeats but may differ in a detail not shown here. Equal entries are not always repeated.

Test system: Fibroblast
Assay: Multiplex assay against human fibroblast
Format: toxicity, cell-based
Outline: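 Live cells were stained at seeding with Hoechst33342, BioTracker Green Microtubule Cytoskeleton Dye, MitoTracker Red and Annexin V Alexa Fluor 680, then imaged on a CQ1 microscope at 37°C and 5% CO2 after compound addition. CellPathfinder machine-learning gating split cells into Hoechst high-intensity objects or normal cells. Normal cells were split into healthy, pyknosed or fragmented nuclei, and pyknosed cells into mitotic or apoptotic. Tubulin, mitochondrial-mass and membrane-permeability phenotypes are per cents of healthy-nucleus cells.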

[1] = 12 h, 1 µM, compound concentration 1 uM
[2] = 12 h, 10 µM, compound concentration 10 uM
[3] = 24 h, 1 µM, compound concentration 1 uM
[4] = 24 h, 10 µM, compound concentration 10 uM
[5] = 48 h, 1 µM, compound concentration 1 uM
[6] = 48 h, 10 µM, compound concentration 10 uM

Question: With `Cc1cc(C)c(NC(=O)C2CC3CCC2C3)c(C)c1` (stereo not given) as the molecule, how does the “Population Apoptotic (%)” value [1] read?
Answer: 12% and 10%

Question: What about the “Population Fragmented Nuclei (%)” value [1] of the same molecule?
Answer: 14.14% and 5.66%

Question: What about the “Population Healthy Nuclei (%)” value [1] of the same molecule?
Answer: 59.69% and 81.76%

Question: What about the “Population Hoechst High Intensity Objects (%)” value [1] of the same molecule?
Answer: 0%

Question: What about the “Population Membrane Permeable-Phenotype (%)” value [1] of the same molecule?
Answer: 3.51% and 5.38%

Question: What about the “Population Mitochondria Different-Phenotype (%)” value [1] of the same molecule?
Answer: 7.02% and 6.92%

Question: And the “Population Mitotic Cells (%)” value [1]?
Answer: 88% and 90%

Question: What about the “Population Normal (%)” value [1] of the same molecule?
Answer: 100%

Question: What about the “Population Pyknosed Nuclei (%)” value [1] of the same molecule?
Answer: 26.18% and 12.58%

Question: And the “Population Tubulin-Different-Phenotype (%)” value [1]?
Answer: 12.28% and 22.31%

Question: What about the “Total Cell Count” value [1] of the same molecule?
Answer: 191 and 159

Question: What about the “Population Apoptotic (%)” value [2] of the same molecule?
Answer: 10% and 7.69%

Question: What about the “Population Fragmented Nuclei (%)” value [2] of the same molecule?
Answer: 12.88% and 9.48%

Question: And the “Population Healthy Nuclei (%)” value [2]?
Answer: 62.58% and 78.2%

Question: What about the “Population Hoechst High Intensity Objects (%)” value [2] of the same molecule?
Answer: 0%

Question: What about the “Population Membrane Permeable-Phenotype (%)” value [2] of the same molecule?
Answer: 3.92% and 3.64%

Question: What about the “Population Mitochondria Different-Phenotype (%)” value [2] of the same molecule?
Answer: 10.78% and 7.27%

Question: What about the “Population Mitotic Cells (%)” value [2] of the same molecule?
Answer: 90% and 92.31%

Question: What about the “Population Normal (%)” value [2] of the same molecule?
Answer: 100%

Question: And the “Population Pyknosed Nuclei (%)” value [2]?
Answer: 24.54% and 12.32%

Question: What about the “Population Tubulin-Different-Phenotype (%)” value [2] of the same molecule?
Answer: 11.76% and 19.39%

Question: What about the “Total Cell Count” value [2] of the same molecule?
Answer: 163 and 211

Question: What about the “Population Apoptotic (%)” value [3] of the same molecule?
Answer: 16.28% and 15.38%

Question: What about the “Population Fragmented Nuclei (%)” value [3] of the same molecule?
Answer: 13.89% and 7.5%

Question: What about the “Population Healthy Nuclei (%)” value [3] of the same molecule?
Answer: 66.2% and 84.38%

Question: What about the “Population Hoechst High Intensity Objects (%)” value [3] of the same molecule?
Answer: 0%

Question: What about the “Population Membrane Permeable-Phenotype (%)” value [3] of the same molecule?
Answer: 9.09% and 3.7%

Question: What about the “Population Mitochondria Different-Phenotype (%)” value [3] of the same molecule?
Answer: 5.59% and 6.67%

Question: And the “Population Mitotic Cells (%)” value [3]?
Answer: 83.72% and 84.62%

Question: And the “Population Normal (%)” value [3]?
Answer: 100%

Question: What about the “Population Pyknosed Nuclei (%)” value [3] of the same molecule?
Answer: 19.91% and 8.12%

Question: And the “Population Tubulin-Different-Phenotype (%)” value [3]?
Answer: 12.59% and 16.3%

Question: What about the “Total Cell Count” value [3] of the same molecule?
Answer: 216 and 160

Question: What about the “Population Apoptotic (%)” value [4] of the same molecule?
Answer: 9.38% and 12%

Question: What about the “Population Fragmented Nuclei (%)” value [4] of the same molecule?
Answer: 8.88% and 6.07%

Question: And the “Population Healthy Nuclei (%)” value [4]?
Answer: 72.19% and 82.24%

Question: What about the “Population Hoechst High Intensity Objects (%)” value [4] of the same molecule?
Answer: 0%

Question: And the “Population Membrane Permeable-Phenotype (%)” value [4]?
Answer: 7.38% and 2.84%

Question: What about the “Population Mitochondria Different-Phenotype (%)” value [4] of the same molecule?
Answer: 7.38% and 8.52%

Question: What about the “Population Mitotic Cells (%)” value [4] of the same molecule?
Answer: 90.62% and 88%

Question: And the “Population Normal (%)” value [4]?
Answer: 100%

Question: And the “Population Pyknosed Nuclei (%)” value [4]?
Answer: 18.93% and 11.68%

Question: And the “Population Tubulin-Different-Phenotype (%)” value [4]?
Answer: 22.13% and 22.73%

Question: And the “Total Cell Count” value [4]?
Answer: 169 and 214

Question: And the “Population Apoptotic (%)” value [5]?
Answer: 30.77% and 13.33%

Question: What about the “Population Fragmented Nuclei (%)” value [5] of the same molecule?
Answer: 8.78% and 7.14%

Question: And the “Population Healthy Nuclei (%)” value [5]?
Answer: 84.88% and 83.12%

Question: What about the “Population Hoechst High Intensity Objects (%)” value [5] of the same molecule?
Answer: 0%

Question: And the “Population Membrane Permeable-Phenotype (%)” value [5]?
Answer: 1.15% and 5.47%

Question: What about the “Population Mitotic Cells (%)” value [5] of the same molecule?
Answer: 69.23% and 86.67%

Question: What about the “Population Normal (%)” value [5] of the same molecule?
Answer: 100%

Question: What about the “Population Pyknosed Nuclei (%)” value [5] of the same molecule?
Answer: 6.34% and 9.74%

Question: What about the “Population Tubulin-Different-Phenotype (%)” value [5] of the same molecule?
Answer: 8.62% and 19.53%

Question: And the “Total Cell Count” value [5]?
Answer: 205 and 154

Question: And the “Population Apoptotic (%)” value [6]?
Answer: 50% and 17.65%

Question: What about the “Population Fragmented Nuclei (%)” value [6] of the same molecule?
Answer: 9.04% and 4.07%

Question: And the “Population Healthy Nuclei (%)” value [6]?
Answer: 87.77% and 88.24%

Question: And the “Population Hoechst High Intensity Objects (%)” value [6]?
Answer: 0%

Question: And the “Population Membrane Permeable-Phenotype (%)” value [6]?
Answer: 1.82% and 2.56%

Question: What about the “Population Mitochondria Different-Phenotype (%)” value [6] of the same molecule?
Answer: 10.91% and 6.15%

Question: What about the “Population Mitotic Cells (%)” value [6] of the same molecule?
Answer: 50% and 82.35%

Question: And the “Population Normal (%)” value [6]?
Answer: 100%

Question: And the “Population Pyknosed Nuclei (%)” value [6]?
Answer: 3.19% and 7.69%

Question: And the “Total Cell Count” value [6]?
Answer: 188 and 221

Question: What does the source list for `c1cc(OCCCN2CCCCC2)ccc1CN1CCCCC1` [JNJ-5207852]?
Answer: Population Apoptotic (%) [1]: 37% and 26%; Population Fragmented Nuclei (%) [1]: 15% and 24%; Population Healthy Nuclei (%) [1]: 64% and 51%; Population Hoechst High Intensity Objects (%) [1]: 1% and 7%; Population Membrane Permeable-Phenotype (%) [1]: 0% and 8%; Population Mitochondria Different-Phenotype (%) [1]: 2% and 5%; Population Mitotic Cells (%) [1]: 62% and 73%; Population Normal (%) [1]: 98% and 92%; Population Pyknosed Nuclei (%) [1]: 20% and 23%; Population Tubulin-Different-Phenotype (%) [1]: 26% and 49%; Total Cell Count [1]: 181 and 153; Population Apoptotic (%) [2]: 50% and 43%; Population Fragmented Nuclei (%) [2]: 22% and 36%; Population Healthy Nuclei (%) [2]: 68% and 42%; Population Hoechst High Intensity Objects (%) [2]: 1%; Population Membrane Permeable-Phenotype (%) [2]: 0% and 12%; Population Mitochondria Different-Phenotype (%) [2]: 6% and 10%; Population Mitotic Cells (%) [2]: 50% and 56%; Population Normal (%) [2]: 98%; Population Pyknosed Nuclei (%) [2]: 9% and 20%; Population Tubulin-Different-Phenotype (%) [2]: 35% and 60%; Total Cell Count [2]: 193 and 114; Population Apoptotic (%) [3]: 38% and 33%; Population Fragmented Nuclei (%) [3]: 18% and 28%; Population Healthy Nuclei (%) [3]: 66% and 51%; Population Hoechst High Intensity Objects (%) [3]: 2% and 5%; Population Membrane Permeable-Phenotype (%) [3]: 0% and 5%; Population Mitochondria Different-Phenotype (%) [3]: 2% and 6%; Population Mitotic Cells (%) [3]: 61% and 66%; Population Normal (%) [3]: 97% and 95%; Population Pyknosed Nuclei (%) [3]: 15% and 19%; Population Tubulin-Different-Phenotype (%) [3]: 23% and 55%; Total Cell Count [3]: 176 and 160; Population Apoptotic (%) [4]: 60% and 41%; Population Fragmented Nuclei (%) [4]: 24% and 45%; Population Healthy Nuclei (%) [4]: 65% and 38%; Population Hoechst High Intensity Objects (%) [4]: 1% and 5%; Population Membrane Permeable-Phenotype (%) [4]: 0% and 4%; Population Mitochondria Different-Phenotype (%) [4]: 6% and 13%; Population Mitotic Cells (%) [4]: 40% and 58%; Population Normal (%) [4]: 99% and 94%; Population Pyknosed Nuclei (%) [4]: 10% and 15%; Population Tubulin-Different-Phenotype (%) [4]: 34% and 67%; Total Cell Count [4]: 201 and 118; Population Apoptotic (%) [5]: 70% and 44%; Population Fragmented Nuclei (%) [5]: 18% and 32%; Population Healthy Nuclei (%) [5]: 63% and 48%; Population Hoechst High Intensity Objects (%) [5]: 2% and 4%; Population Membrane Permeable-Phenotype (%) [5]: 0% and 5%; Population Mitochondria Different-Phenotype (%) [5]: 2%; Population Mitotic Cells (%) [5]: 29% and 55%; Population Normal (%) [5]: 97% and 95%; Population Pyknosed Nuclei (%) [5]: 17% and 18%; Population Tubulin-Different-Phenotype (%) [5]: 23% and 50%; Total Cell Count [5]: 184 and 160; Population Apoptotic (%) [6]: 55% and 30%; Population Fragmented Nuclei (%) [6]: 19% and 48%; Population Healthy Nuclei (%) [6]: 70% and 41%; Population Hoechst High Intensity Objects (%) [6]: 2% and 3%; Population Membrane Permeable-Phenotype (%) [6]: 0% and 5%; Population Mitochondria Different-Phenotype (%) [6]: 2% and 11%; Population Mitotic Cells (%) [6]: 44% and 69%; Population Normal (%) [6]: 97% and 96%; Population Pyknosed Nuclei (%) [6]: 9% and 10%; Population Tubulin-Different-Phenotype (%) [6]: 34% and 66%; Total Cell Count [6]: 189 and 132
